Assay results reported in ChEMBL document CHEMBL1212854, “The structure-activity relationships of A-ring-substituted aromathecin topoisomerase I inhibitors strongly support a camptothecin-like binding mode” (2010).
Activity calls are given as the source filed them. The calls are words filed in the database; no cut-off is given here.

How the values were obtained:
[1] = biological target: T1, DNA topoisomerase 1 (Homo sapiens) (UniProt P11387); assay: Inhibition of human recombinant Top1-mediated DNA cleavage at 0.1 to 100 uM after 20 mins relative to camptothecin; design: scale not given: the % may be the effect or the level left
T1 sequence (whole entry): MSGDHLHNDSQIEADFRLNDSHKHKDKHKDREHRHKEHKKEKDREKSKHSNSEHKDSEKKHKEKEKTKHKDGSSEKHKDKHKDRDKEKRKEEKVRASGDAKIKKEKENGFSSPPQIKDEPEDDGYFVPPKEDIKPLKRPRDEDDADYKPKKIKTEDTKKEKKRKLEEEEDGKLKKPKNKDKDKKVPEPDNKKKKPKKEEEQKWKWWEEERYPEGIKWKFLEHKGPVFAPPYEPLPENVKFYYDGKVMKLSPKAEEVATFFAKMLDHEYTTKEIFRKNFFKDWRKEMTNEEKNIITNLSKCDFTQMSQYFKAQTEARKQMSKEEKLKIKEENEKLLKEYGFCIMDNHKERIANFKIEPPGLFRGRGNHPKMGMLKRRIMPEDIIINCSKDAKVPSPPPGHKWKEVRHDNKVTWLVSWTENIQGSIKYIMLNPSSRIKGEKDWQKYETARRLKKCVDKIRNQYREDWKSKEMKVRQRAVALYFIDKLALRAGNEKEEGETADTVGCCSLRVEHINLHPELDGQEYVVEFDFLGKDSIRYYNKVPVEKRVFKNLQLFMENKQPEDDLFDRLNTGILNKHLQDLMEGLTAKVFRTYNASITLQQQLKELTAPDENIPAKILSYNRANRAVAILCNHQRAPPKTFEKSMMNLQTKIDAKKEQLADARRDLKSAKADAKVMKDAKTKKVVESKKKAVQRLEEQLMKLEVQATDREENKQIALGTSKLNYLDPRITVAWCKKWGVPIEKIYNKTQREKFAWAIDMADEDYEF
Procedure, shortened: (§1)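 Human recombinant Top1 purified from baculovirus. Substrate is a 117-bp oligonucleotide, about 2 nM, 3′-end labelled with 32P-dGTP by Klenow fill-in. Stopped with 0.5% SDS, run on 20% denaturing PAGE and phosphorimaged. Cleavage graded 0 to +++ against 1 μM camptothecin.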

[2] = test system: NCI-60 human cancer cell line panel (Homo sapiens); assay: Cytotoxicity against NCI-60 human cancer cell line panel (mean) at 10 uM; conditions: pooled result: one value given for 8 cell lines, strains, targets or settings, read-out: GI
OVCAR-3 = assay: Cytotoxicity against human OVCAR-3 cells; assay type: functional
Procedure, shortened: (§2)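 NCI 60-cell-line screen (eight solid-tumour subpanels plus leukemia). A one-dose pass at 10−5 M came first. Selected compounds were then run at five concentrations from 10−8 to 10−4 M. GI50 is the concentration giving 50% growth inhibition.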

UACC-62 = assay: Cytotoxicity against human UACC62 cells; assay type: functional; procedure, shortened: as §2
SN12C = assay: Cytotoxicity against human SN12C cells; assay type: functional; procedure, shortened: as §2
MCF7 = assay: Cytotoxicity against human MCF7 cells; assay type: functional; procedure, shortened: as §2
HOP-62 = assay: Cytotoxicity against human HOP62 cells; assay type: functional; procedure, shortened: as §2
SF-539 = assay: Cytotoxicity against human SF539 cells; assay type: functional; procedure, shortened: as §2
HCT-116 = assay: Cytotoxicity against human HCT116 cells; assay type: functional; procedure, shortened: as §2
DU-145 = assay: Cytotoxicity against human DU145 cells; assay type: functional; procedure, shortened: as §2
[3] = biological target: T1, DNA topoisomerase 1 (Homo sapiens); assay: Inhibition of human recombinant Top1-mediated DNA cleavage at 1 uM after 20 mins relative to camptothecin; procedure, shortened: as §1

O=c1c2ccccc2cc2n1Cc1c-2nc2cc(Cl)ccc2c1CN1CC[C@H](O)C1
Activity [1]: 20%
inhibition of growth at 10 µM [2]: < 15%

O=c1c2ccccc2cc2n1Cc1c-2nc2cc(Cl)ccc2c1CNCCCn1ccnc1
GI50 (OVCAR-3): 2040 nM
GI50 (UACC-62): 1910 nM
Activity [1]: 20%
GI50 (SN12C): 2090 nM
GI50 (MCF7): 1660 nM
GI50 (HOP-62): 2000 nM
GI50 (SF-539): 1860 nM
inhibition of growth at 10 µM [2]: > 15%
GI50 (HCT-116): 1820 nM

Cc1cc2c(CNCCO)c3c(nc2cc1F)-c1cc2ccccc2c(=O)n1C3
GI50 (OVCAR-3): 16800 nM
GI50 (UACC-62): 14200 nM
GI50 (DU-145): 12200 nM
Activity [1]: 50%
GI50 (SN12C): 20200 nM
GI50 (MCF7): 1620 nM
GI50 (HOP-62): 11200 nM
GI50 (SF-539): 9230 nM
inhibition of growth at 10 µM [2]: > 25%
GI50 (HCT-116): 18400 nM

CN1CCN(Cc2c3c(nc4cc5c(cc24)OCCO5)-c2cc4ccccc4c(=O)n2C3)CC1
Activity [1]: 50%
inhibition of growth at 10 µM [2]: 23%

O=c1c2ccccc2cc2n1Cc1c-2nc2ccc(Cl)cc2c1CNCCCn1ccnc1
Activity [1]: 50%
inhibition of growth at 10 µM [2]: 30%

CC[C@@]1(O)C(=O)OCc2c1cc1n(c2=O)Cc2cc3ccccc3nc2-1 [CAMPTOTHECIN]
GI50 (UACC-62): 10 nM
GI50 (DU-145): 10 nM
GI50 (SN12C): 20 nM
GI50 (MCF7): 10 nM
GI50 (HOP-62): 10 nM
GI50 (SF-539): 10 nM
Activity [3]: Active
GI50 (HCT-116): 30 nM

O=c1c2ccccc2cc2n1Cc1c-2nc2cc3c(cc2c1CNCCCN1CCOCC1)OCCO3
Activity [1]: 50%
inhibition of growth at 10 µM [2]: 10.8%

COc1cc2nc3c(c(CN4CC[C@H](O)C4)c2cc1OC)Cn1c-3cc2ccccc2c1=O
Activity [1]: inactive
inhibition of growth at 10 µM [2]: 14.2%

O=c1c2ccccc2cc2n1Cc1c-2nc2cc(Cl)ccc2c1Cn1ccnc1
Activity [1]: 0%
inhibition of growth at 10 µM [2]: < 15%

COc1cc2c3c(n(CCCNCCO)c(=O)c2cc1OC)-c1cc2c(cc1C3=O)OCO2 [LMP-744]
GI50 (OVCAR-3): 500 nM
GI50 (UACC-62): 30 nM
GI50 (DU-145): < 10 nM
GI50 (SN12C): < 10 nM
GI50 (MCF7): < 10 nM
GI50 (HOP-62): 20 nM
GI50 (SF-539): 40 nM
Activity [3]: Active
GI50 (HCT-116): 100 nM

O=c1c2ccccc2cc2n1Cc1c-2nc2cc3c(cc2c1CNCCCn1ccnc1)OCCO3
Activity [1]: 50%
inhibition of growth at 10 µM [2]: 14.3%

Cc1cc2c(CN3CC[C@H](O)C3)c3c(nc2cc1F)-c1cc2ccccc2c(=O)n1C3
Activity [1]: 50%
inhibition of growth at 10 µM [2]: > 25%

CN(C)CCCc1c2c(nc3cc4c(cc13)OCCO4)-c1cc3ccccc3c(=O)n1C2
Activity [1]: 75%
inhibition of growth at 10 µM [2]: 19%

O=c1c2ccccc2cc2n1Cc1c-2nc2cc3c(cc2c1CCl)OCCO3
Activity [1]: 20%
inhibition of growth at 10 µM [2]: 10.3%
